RGS4 pot – RGS4 potentiators or activators, primary screen, cell-based, HEK293 M3R inducible RGS4, calcium flux; carbachol calcium flux Fluo4; stronger effect = lower value; B-score at 10 µM; actives 0.92% (n = 310,000);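 active = B-score of the integrated calcium signal more than 4 SD below the library mean, with starting fluorescence not abnormally high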;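 also: negative B-score means reduced calcium response which marks RGS4 activation or potentiation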
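test system = HEK293 cells with stable M3R and inducible RGS4 | schedule = recording 10 s baseline at 1 Hz, 100 s post-agonist | technique = Fluo4-AM (2 µM) calcium-flux fluorescence, kinetic read | measure = Agonist-evoked peak-minus-minimum fluorescence over baseline, integrated ratio, B score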
MrgX1 agonist – agonists of human MrgX1 receptor, primary screen, HEK293 cells, Fluo-4 calcium flux; B-score at 10 µM; actives 0.44% (n = 310,000); AID 588627, 2011; Fluo-4 calcium fluorescence, agonist mode; stronger effect = higher value;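 active = calcium response B-score plate-corrected fluorescence ratio at least 3 library SD, with starting fluorescence B-score inside 5 SD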
Target sequence (Q96LB2 whole entry, looked up): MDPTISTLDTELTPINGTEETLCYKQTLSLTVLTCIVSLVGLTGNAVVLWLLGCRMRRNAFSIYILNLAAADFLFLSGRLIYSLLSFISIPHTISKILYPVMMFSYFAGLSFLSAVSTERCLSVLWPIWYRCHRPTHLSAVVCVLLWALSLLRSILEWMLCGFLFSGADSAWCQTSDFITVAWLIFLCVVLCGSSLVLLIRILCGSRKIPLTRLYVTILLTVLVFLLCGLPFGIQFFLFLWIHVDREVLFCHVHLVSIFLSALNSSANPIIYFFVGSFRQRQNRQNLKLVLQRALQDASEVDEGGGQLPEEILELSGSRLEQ
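Assay system: stable human MrgX1 HEK293 cell line. Quantity: 15,000 cells per well. Schedule: cells plated overnight, dye loaded 0.5 h 37 °C, 0.5 h room temperature. Detection: Fluo-4 NW calcium-flux fluorescence, kinetic read. Read-out basis: peak-minus-minimum fluorescence over baseline, converted to B scores. Control set: positive and negative control wells on each plate.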
PHOSPHO1 inh – PubChem AID 1565. recombinant PHOSPHO1, absorbance phosphatase assay. inhibition, % at 13.3 µM. actives 1.1% (n = 290,000); in the data active = inhibition above about 60%
MrgX1 PAM – positive allosteric modulators of MrgX1, primary screen, HEK293 cells, Fluo-4 calcium flux; Mas-related G-protein coupled receptor member X1 (Homo sapiens), Q96LB2; FDSS; stronger effect = higher value; B-score at 10 µM; actives 0.63% (n = 310,000); AID 588675, 2011;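 active = plate-corrected calcium response at least 3 library SD above typical, normal starting fluorescence, not activating the receptor alone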;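 also: compound read alongside a low EC10 to EC30 dose of BAM8-22 agonist; peak minus trough fluorescence over baseline measured at the second addition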
MrgX1 antag – antagonists of human MrgX1 receptor, primary screen, HEK293 cells, Fluo-4 calcium flux | BAM8-22 antagonism; stronger effect = lower value | B-score at 10 µM | actives 1.3% (n = 310,000) | Mas-related G-protein coupled receptor member X1 (Homo sapiens), Q96LB2;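 active = calcium-response B-score plate-corrected more than 3 library SD below zero, starting fluorescence within 5 deviations, no agonist response on first addition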;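 also: peak minus trough fluorescence over baseline after final BAM8-22 challenge near maximal dose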
RGS4 inh – RGS4 inhibitors, primary screen, cell-based, HEK293 M3R inducible RGS4, calcium flux; Regulator of G-protein signaling 4 (Homo sapiens), P49798; Fluo-4 calcium flux; stronger effect = higher value; triggered by carbachol at its EC20; B-score at 10 µM; actives 0.45% (n = 310,000); AID 463165, 2010;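 active = B-score, a plate-corrected calcium signal, over three deviations above library mean, with baseline fluorescence within five deviations of library mean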;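 also: RGS4 expression induced by doxycycline in cells with stable M3 receptor; B-score is computed from the integrated fluorescence ratio over baseline after carbachol; higher B-score means a larger calcium signal and so more RGS4 inhibition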
Target sequence (P49798 whole entry, looked up): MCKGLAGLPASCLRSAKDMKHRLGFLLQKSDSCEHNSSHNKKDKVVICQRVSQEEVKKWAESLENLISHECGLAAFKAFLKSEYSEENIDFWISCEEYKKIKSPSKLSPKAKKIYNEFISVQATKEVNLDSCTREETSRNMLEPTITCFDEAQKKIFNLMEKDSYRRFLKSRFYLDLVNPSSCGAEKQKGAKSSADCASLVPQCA
MrgX1 allo conf – MrgX1 positive allosteric modulators, duplicate retest, confirmation, HEK293 cells, Fluo-4 calcium flux. Fluo-4 calcium fluorescence, FDSS. shares compounds with MrgX1 PAM. actives 13% (n = 1,200). activation (ratio percentage), % at 10 µM;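 active = ratio at least 3 SD above the weak peptide control, stable starting fluorescence, no direct agonism earlier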;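 also: compound followed by low BAM8-22 agonist challenge near EC20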
HEK293 Ca flux – nonspecific calcium signal in parental HEK293, confirmation, counter-screen for MrgX1 antagonist project, parental HEK293 cells, Fluo-4 calcium flux; shares compounds with MrgX1 antag; actives 2% (n = 4,000); fluorescence ratio F(max-min)/F0 at 10 µM; Fluo-4 calcium fluorescence, FDSS;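 active = duplicate-averaged calcium fluorescence ratio at least three times the standard deviation of buffer wells, a nonspecific response in parental cells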
HEK293 Ca counter – calcium response in parental HEK293 cells, primary screen, counter-screen for MrgX1 allosteric activator project, cell-based, Fluo-4 calcium flux, duplicate; Fluo-4 fluorescence ratio; stronger effect = higher value; shares compounds with MrgX1 antag; fluorescence ratio F(max-min)/F0 at 10 µM; actives 0.4% (n = 4,000); AID 624114, 2012;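 active = calcium fluorescence ratio, averaged over duplicates, at least 3 SD of the buffer-well ratio, meaning a nonspecific response in receptor-free cells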;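 also: untransfected parental HEK293 lacking MrgX1 used as counterscreen for MrgX1 allosteric activators; fluorescence change taken during the second addition on a kinetic imager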
HEK293 Ca cntr2 – calcium response in parental HEK293 cells, primary screen, counter-screen for MrgX1 agonist project, cell-based, Fluo-4 calcium flux, duplicate, agonist mode | shares compounds with MrgX1 antag | AID 624115, 2012 | fluorescence ratio F(max-min)/F0 at 10 µM | actives 8.7% (n = 4,000) | Fluo-4 calcium fluorescence (FDSS); stronger effect = higher value;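 active = calcium fluorescence ratio at least three times the spread of buffer wells, meaning a non-specific response in parental cells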
* hit, by the source's call; i = inactive; / = no result given. In the library only some 4.5% were active in any assay of this set; here they are far more common.

SMILES	RGS4 pot	MrgX1 agonist	PHOSPHO1 inh	MrgX1 PAM	MrgX1 antag	RGS4 inh	MrgX1 allo conf	HEK293 Ca flux	HEK293 Ca counter	HEK293 Ca cntr2
CC(O)(C#CCN1CCCC1)c1ccccc1 (stereo not drawn)	i	i	3.9	i	i	i	/	/	/	/
O=C1/C(=C/c2ccc(O)cc2)SC(=S)N1Cc1cccnc1	i	i	-6.2	i	i	i	/	/	/	/
O=C(Nc1ccccc1)N1CCN(S(=O)(=O)c2ccccc2)CC1	i	i	32.2	i	i	i	/	/	/	/
COc1ccc(OC)c2sc(N(CCN(C)C)C(=O)c3cc(Cl)sc3Cl)nc12	i	i	-8.2	21.2*	i	i	i	i	i	i
Cc1cc(-n2c(C)cc(C(=O)CCl)c2C)no1	i	i	16.1	10.1*	i	i	i	i	i	i
O=C(N1CCCCC1)N1CCN(C(c2ccccc2)c2ccccc2)CC1	i	i	4.2	6.94*	i	i	i	i	i	i
CC1(C)C(=O)Nc2ccccc2N1C(=O)COC(=O)COc1ccc(C#N)cc1	i	i	24.0	i	i	i	/	/	/	/
COC1Cc2ccccc2N(C(=O)N2CCN(CCO)CC2)c2ccccc21 (stereo not drawn)	i	i	15.4	16*	i	i	i	i	i	i
O=C(Nc1ccccc1F)c1c[nH]c(=O)[nH]c1=O	i	i	33.4	i	i	i	/	/	/	/
O=S(=O)(/N=C(/Nc1ccc(Cl)cc1Cl)c1ccccc1)c1cccs1	i	i	1.2	i	i	i	/	/	/	/
CCOC(=O)c1c(-c2ccccc2)oc2ccc(OC(C)C(=O)O)cc12 (stereo not drawn)	i	i	7.8	7.72*	i	i	i	i	i	i
O=C(CSc1nnnn1C1CCCC1)Nc1ccccc1N1CCOCC1	i	i	37.0	7.94*	i	i	i	i	i	i
Cc1cc(Cl)cc(Br)c1OCCCCn1cncn1	i	i	13.8	6.86*	i	i	i	i	i	i
CCCCc1ccc(S(=O)(=O)Nc2ccc(C)c(NS(C)(=O)=O)c2)cc1	i	i	2.6	9.7*	i	i	i	i	i	i
CCO[C@H]1OC(C(=O)N2CCOCC2)=C[C@@H](C)[C@@H]1CCCO	i	i	-3.4	i	i	i	/	/	/	/
COc1nc(N)nc(NC23CC4CC(CC(C4)C2)C3)n1	i	i	-20.5	14.9*	i	i	22.1%*	i	i	i
CC1=CC(C)C(/C=N/N=C(N)N)C(C)C1 (stereo not drawn)	i	i	12.9	24.2*	i	i	i	i	i	i
CC(OC(=O)CNC(=O)c1ccc2ccccc2c1)C(=O)N(C)C1CCCCC1 (stereo not drawn)	i	i	/	i	i	i	/	/	/	/
CCN(CC)S(=O)(=O)c1cc(NC(=O)c2ccc(-n3cncn3)c([N+](=O)[O-])c2)ccc1C	i	i	22.6	i	i	i	/	/	/	/
Cc1ccc(CS(=O)Cc2ccc(C(=O)NCCc3ccccc3)o2)cc1 (stereo not drawn)	i	i	47.5	i	i	i	/	/	/	/
Clc1ccc(-c2csc(N/N=C/c3ccco3)n2)cc1	i	i	15.2	i	i	i	/	/	/	/
N#CC(C(=O)NC1CC1)c1nc2ccccc2nc1N1CCN(C/C=C/c2ccccc2)CC1 (stereo not drawn)	i	i	16.5	9.29*	i	i	i	i	i	i
CC(C)c1ccc(C(N)=S)cc1	i	i	9.5	14.2*	i	i	i	i	i	i
N#CCc1c(C#N)c(N)nc(N2CCCC(O)C2)c1C#N (stereo not drawn)	i	i	23.8	i	i	i	/	/	/	/
c1ccc(Sc2ncnc3ccccc23)cc1	i	i	24.8	18*	i	i	27.9%*	i	i	i
SMILES	RGS4 pot	MrgX1 agonist	PHOSPHO1 inh	MrgX1 PAM	MrgX1 antag	RGS4 inh	MrgX1 allo conf	HEK293 Ca flux	HEK293 Ca counter	HEK293 Ca cntr2
CN1CCN(C(=O)CCCN2C(=O)/C(=C/c3ccccc3)SC2=S)CC1	i	i	23.7	i	i	i	/	/	/	/
Cc1cc(NC(=O)CSc2nnc(-c3cccs3)n2N)no1	i	i	39.9	i	i	i	/	/	/	/
Cc1csc(NC(=O)c2cncc(Br)c2)n1	i	i	29.5	15.1*	i	i	i	i	i	i
CCOC(=O)C1C(=O)NC(N2CCCCC2)=NC1c1ccccc1 (stereo not drawn)	i	i	-2.4	8.86*	i	i	i	i	i	i
Cc1cccc(NC(=O)CCN2CCCC(C)C2)c1 (stereo not drawn)	i	i	45.3	i	i	i	/	/	/	/
COc1ccc(N2CC(C(=O)Nc3cc(C)ccn3)CC2=O)cc1 (stereo not drawn)	i	i	36.8	8.09*	i	i	i	i	i	i
COc1ccc(Cn2ccnc2SCC(=O)Nc2ccccc2OC)cc1	i	i	32.7	i	i	i	/	/	/	/
Cc1ccc2[nH]cc(C(=O)CCl)c2c1	i	i	-5.2	7.39*	i	i	i	i	i	i
COc1ccccc1-n1c(-c2ccc(Cl)cc2)c[nH]c1=S	i	i	-8.4	7.48*	i	i	i	i	i	i
